In ChEMBL document CHEMBL5303300, “EUbOPEN Chemogenomics Library - Multiplex” (2023):
Values joined by “and” are separate entries in the source; they are usually repeats but may differ in a detail not shown here. Identical values can stand only once. *1 amine or outer side, *2 acyl side, *3 side chain or, on linkers, in order; H or OH if unused. Where a SMILES comes first, the peptide text is derived from it. Bridges are numbered along the chain shown (N, C = ends). Roman numbers before positions name the chains, in order. [ ]: non-standard residue; d: D form. Hexamethylenediamine = C(CCCN[*:2])CCN[*:1]; Dip = N[C@H](C(=O)O)C(c1ccccc1)c1ccccc1; Chg = N[C@H](C(=O)O)C1CCCCC1; NMeA = CN[C@@H](C)C(=O)O

Tests used:
HEK-293T = assay: Multiplex assay against HEK293T; format: toxicity, cell-based; conditions: human, number of replicates 2
How it was run: (§1)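 Phenotypes for tubulin, mitochondrial mass and membrane permeability are expressed as per cents of healthy-nucleus cells. Cells were stained live at seeding with Hoechst33342, BioTracker Green Microtubule Cytoskeleton Dye, MitoTracker Red and Annexin V Alexa Fluor 680, then imaged after compound addition on a CQ1 microscope at 37°C and 5% CO2. Machine-learning gating in CellPathfinder separated Hoechst high-intensity objects from normal cells, divided normal cells by nuclear state (healthy, pyknosed, fragmented) and divided pyknosed cells into mitotic or apoptotic.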

Fibroblast = assay: Multiplex assay against human fibroblast; format: toxicity, cell-based; conditions: number of replicates 2; how it was run: as §1
[1] = 12 h, 1 µM, compound concentration 1 uM
[2] = 12 h, 10 µM, compound concentration 10 uM
[3] = 24 h, 1 µM, compound concentration 1 uM
[4] = 24 h, 10 µM, compound concentration 10 uM
[5] = 48 h, 1 µM, compound concentration 1 uM
[6] = 48 h, 10 µM, compound concentration 10 uM

CN[C@@H](C)C(=O)N[C@H](C(=O)N1CCC[C@H]1C(=O)N[C@H](C(=O)NCCCCCCNC(=O)[C@@H](NC(=O)[C@@H]1CCCN1C(=O)[C@@H](NC(=O)[C@H](C)NC)C1CCCCC1)C(c1ccccc1)c1ccccc1)C(c1ccccc1)c1ccccc1)C1CCCCC1 (I: H-[NMeA][Chg]P[Dip] / II: H-[NMeA][Chg]P[Dip]; linker I:C-II:C via Hexamethylenediamine)
Population Apoptotic (%) (HEK-293T; [1]): 45% and 56%
Population Fragmented Nuclei (%) (HEK-293T; [1]): 3% and 1%
Population Healthy Nuclei (%) (HEK-293T; [1]): 85%
Population Hoechst High Intensity Objects (%) (HEK-293T; [1]): 7% and 5%
Population Membrane Permeable-Phenotype (%) (HEK-293T; [1]): 2%
Population Mitochondria Different-Phenotype (%) (HEK-293T; [1]): 27% and 23%
Population Mitotic Cells (%) (HEK-293T; [1]): 54% and 43%
Population Normal (%) (HEK-293T; [1]): 92% and 94%
Population Pyknosed Nuclei (%) (HEK-293T; [1]): 10% and 13%
Population Tubulin-Different-Phenotype (%) (HEK-293T; [1]): 59% and 58%
Total Cell Count (HEK-293T; [1]): 599 and 505
Population Apoptotic (%) (HEK-293T; [2]): 83% and 76%
Population Fragmented Nuclei (%) (HEK-293T; [2]): 4% and 2%
Population Healthy Nuclei (%) (HEK-293T; [2]): 75% and 79%
Population Hoechst High Intensity Objects (%) (HEK-293T; [2]): 12% and 5%
Population Membrane Permeable-Phenotype (%) (HEK-293T; [2]): 3% and 0%
Population Mitochondria Different-Phenotype (%) (HEK-293T; [2]): 76%
Population Mitotic Cells (%) (HEK-293T; [2]): 16% and 23%
Population Normal (%) (HEK-293T; [2]): 87% and 94%
Population Pyknosed Nuclei (%) (HEK-293T; [2]): 20% and 17%
Population Tubulin-Different-Phenotype (%) (HEK-293T; [2]): 96% and 98%
Total Cell Count (HEK-293T; [2]): 501 and 525
Population Apoptotic (%) (HEK-293T; [3]): 43% and 54%
Population Fragmented Nuclei (%) (HEK-293T; [3]): 5% and 3%
Population Healthy Nuclei (%) (HEK-293T; [3]): 87%
Population Hoechst High Intensity Objects (%) (HEK-293T; [3]): 6% and 7%
Population Membrane Permeable-Phenotype (%) (HEK-293T; [3]): 2% and 1%
Population Mitochondria Different-Phenotype (%) (HEK-293T; [3]): 16% and 20%
Population Mitotic Cells (%) (HEK-293T; [3]): 56% and 45%
Population Normal (%) (HEK-293T; [3]): 93%
Population Pyknosed Nuclei (%) (HEK-293T; [3]): 7% and 8%
Population Tubulin-Different-Phenotype (%) (HEK-293T; [3]): 40% and 44%
Total Cell Count (HEK-293T; [3]): 944 and 671
Population Apoptotic (%) (HEK-293T; [4]): 79% and 67%
Population Fragmented Nuclei (%) (HEK-293T; [4]): 7% and 4%
Population Healthy Nuclei (%) (HEK-293T; [4]): 66% and 80%
Population Hoechst High Intensity Objects (%) (HEK-293T; [4]): 12% and 7%
Population Membrane Permeable-Phenotype (%) (HEK-293T; [4]): 1% and 0%
Population Mitochondria Different-Phenotype (%) (HEK-293T; [4]): 85% and 82%
Population Mitotic Cells (%) (HEK-293T; [4]): 20% and 32%
Population Normal (%) (HEK-293T; [4]): 87% and 92%
Population Pyknosed Nuclei (%) (HEK-293T; [4]): 26% and 15%
Population Tubulin-Different-Phenotype (%) (HEK-293T; [4]): 92% and 95%
Total Cell Count (HEK-293T; [4]): 463 and 559
Population Apoptotic (%) (HEK-293T; [5]): 19% and 25%
Population Fragmented Nuclei (%) (HEK-293T; [5]): 9% and 7%
Population Healthy Nuclei (%) (HEK-293T; [5]): 86% and 87%
Population Hoechst High Intensity Objects (%) (HEK-293T; [5]): 6% and 8%
Population Membrane Permeable-Phenotype (%) (HEK-293T; [5]): 3% and 0%
Population Mitochondria Different-Phenotype (%) (HEK-293T; [5]): 2% and 5%
Population Mitotic Cells (%) (HEK-293T; [5]): 80% and 74%
Population Normal (%) (HEK-293T; [5]): 93% and 91%
Population Pyknosed Nuclei (%) (HEK-293T; [5]): 3% and 5%
Population Tubulin-Different-Phenotype (%) (HEK-293T; [5]): 18% and 25%
Total Cell Count (HEK-293T; [5]): 2232 and 1305
Population Apoptotic (%) (HEK-293T; [6]): 80% and 75%
Population Fragmented Nuclei (%) (HEK-293T; [6]): 9% and 7%
Population Healthy Nuclei (%) (HEK-293T; [6]): 72% and 74%
Population Hoechst High Intensity Objects (%) (HEK-293T; [6]): 9% and 10%
Population Membrane Permeable-Phenotype (%) (HEK-293T; [6]): 4% and 2%
Population Mitochondria Different-Phenotype (%) (HEK-293T; [6]): 53% and 56%
Population Mitotic Cells (%) (HEK-293T; [6]): 19% and 24%
Population Normal (%) (HEK-293T; [6]): 90% and 89%
Population Pyknosed Nuclei (%) (HEK-293T; [6]): 18% and 17%
Population Tubulin-Different-Phenotype (%) (HEK-293T; [6]): 82% and 84%
Total Cell Count (HEK-293T; [6]): 653 and 709
Population Apoptotic (%) (Fibroblast; [1]): 29% and 33%
Population Fragmented Nuclei (%) (Fibroblast; [1]): 14% and 9%
Population Healthy Nuclei (%) (Fibroblast; [1]): 64% and 70%
Population Hoechst High Intensity Objects (%) (Fibroblast; [1]): 0%
Population Membrane Permeable-Phenotype (%) (Fibroblast; [1]): 5% and 3%
Population Mitochondria Different-Phenotype (%) (Fibroblast; [1]): 0% and 3%
Population Mitotic Cells (%) (Fibroblast; [1]): 70% and 66%
Population Normal (%) (Fibroblast; [1]): 100%
Population Pyknosed Nuclei (%) (Fibroblast; [1]): 21% and 20%
Population Tubulin-Different-Phenotype (%) (Fibroblast; [1]): 18% and 9%
Total Cell Count (Fibroblast; [1]): 205 and 174
Population Apoptotic (%) (Fibroblast; [2]): 43% and 60%
Population Fragmented Nuclei (%) (Fibroblast; [2]): 15% and 11%
Population Healthy Nuclei (%) (Fibroblast; [2]): 55%
Population Hoechst High Intensity Objects (%) (Fibroblast; [2]): 0%
Population Membrane Permeable-Phenotype (%) (Fibroblast; [2]): 4% and 3%
Population Mitochondria Different-Phenotype (%) (Fibroblast; [2]): 6% and 15%
Population Mitotic Cells (%) (Fibroblast; [2]): 56% and 39%
Population Normal (%) (Fibroblast; [2]): 100% and 99%
Population Pyknosed Nuclei (%) (Fibroblast; [2]): 29% and 33%
Population Tubulin-Different-Phenotype (%) (Fibroblast; [2]): 59% and 55%
Total Cell Count (Fibroblast; [2]): 210 and 251
Population Apoptotic (%) (Fibroblast; [3]): 43% and 45%
Population Fragmented Nuclei (%) (Fibroblast; [3]): 9% and 10%
Population Healthy Nuclei (%) (Fibroblast; [3]): 68% and 66%
Population Hoechst High Intensity Objects (%) (Fibroblast; [3]): 0%
Population Membrane Permeable-Phenotype (%) (Fibroblast; [3]): 5% and 4%
